TRPC4 PAM: TRPC4 (mouse) allosteric potentiation; Q9QUQ5; HEK293 TRPC4beta/mu-opioid, DAMGO EC20, Fluo-4 Ca2+ flux; hits give high values; B-score at 10 µM; hit rate 0.42% among 310,000;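 active means B-score of calcium response area above 5 SD of library B-scores, with initial fluorescence ratio within 5 SD of library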
TRPC6 inh: blocks the mouse TRPC6 cation channel. HEK293-TRPC6, membrane potential dye, ACh-evoked depolarization; hits give low values. B-score at 10 µM. hit rate 1.1% among 310,000;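 active means B-score under library mean minus 3 SD, initial fluorescence not abnormally high, positive integrated signal ratio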;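 further: B-score derived from integrated fluorescence ratio over the kinetic read; more negative B-score means stronger inhibition of depolarization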
Target sequence (Q61143 whole entry, looked up): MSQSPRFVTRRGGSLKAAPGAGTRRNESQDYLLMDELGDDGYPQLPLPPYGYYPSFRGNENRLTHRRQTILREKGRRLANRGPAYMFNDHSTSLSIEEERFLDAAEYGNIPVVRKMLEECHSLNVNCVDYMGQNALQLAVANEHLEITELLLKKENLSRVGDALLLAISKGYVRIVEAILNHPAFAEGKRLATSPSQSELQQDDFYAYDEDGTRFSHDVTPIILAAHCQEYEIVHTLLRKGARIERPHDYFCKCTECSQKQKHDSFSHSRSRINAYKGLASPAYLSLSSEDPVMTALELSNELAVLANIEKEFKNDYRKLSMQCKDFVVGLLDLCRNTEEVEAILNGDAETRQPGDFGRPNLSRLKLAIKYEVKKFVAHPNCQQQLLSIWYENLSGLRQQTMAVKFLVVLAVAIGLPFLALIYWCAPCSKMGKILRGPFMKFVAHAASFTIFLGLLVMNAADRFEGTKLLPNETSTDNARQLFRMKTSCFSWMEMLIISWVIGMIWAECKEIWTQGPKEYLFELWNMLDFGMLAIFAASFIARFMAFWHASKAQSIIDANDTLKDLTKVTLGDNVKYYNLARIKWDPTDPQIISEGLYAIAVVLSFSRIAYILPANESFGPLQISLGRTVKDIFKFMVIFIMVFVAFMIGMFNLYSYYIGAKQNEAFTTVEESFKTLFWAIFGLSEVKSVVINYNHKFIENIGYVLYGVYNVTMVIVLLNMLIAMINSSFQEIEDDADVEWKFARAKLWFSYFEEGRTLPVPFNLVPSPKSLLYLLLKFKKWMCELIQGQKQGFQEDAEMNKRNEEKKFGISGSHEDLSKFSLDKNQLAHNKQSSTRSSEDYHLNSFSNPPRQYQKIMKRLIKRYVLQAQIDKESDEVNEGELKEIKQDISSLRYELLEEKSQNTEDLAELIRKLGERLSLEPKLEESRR
TRPC6 act: activators of mouse TRPC6 channel; Q61143; HEK293-TRPC6 membrane potential dye fluorescence; hits give high values; B-score at 10 µM; hit rate 0.13% among 310,000;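 active means B-score of the integrated fluorescence ratio above library mean plus 3 SD, and starting fluorescence ratio within library mean plus 5 SD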;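 further: higher score means more depolarization so channel activation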
TRPC4 inh: TRPC4 (mouse) channel inhibition; Q9QUQ5; HEK293 TRPC4beta/mu-opioid, DAMGO-evoked Fluo4 calcium flux; hits give low values; B-score at 10 µM; hit rate 0.39% among 300,000; AID 2247;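 active means B-score over 3 SD under the library average, no early fluorescence shift, positive overall ratio signal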
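Assay system: TRPC4beta/mu-opioid receptor HEK293 cell line; compound dosing: single concentration per test compound; detection: Fluo4 Ca2+ flux fluorescence; evaluation: per-well B score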
TRPC4 act: opens the mouse TRPC4 cation channel; Q9QUQ5; HEK293 TRPC4beta/mu-opioid, Fluo4 calcium fluorescence; hits give high values; B-score at 10 µM; hit rate 0.49% among 310,000;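 active means B-score above 5 SD of library B-scores, and initial fluorescence ratio not above library mean plus 5 SD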;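 further: positive B-score marks a calcium rise read as TRPC4 activation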
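Assay system: HEK293 stable line with TRPC4beta plus mu-opioid receptor. Times: dye 45 min RT, read 110 s. Measured by: kinetic Fluo4 calcium fluorescence. Measure: B score of integrated ratio. Controls: assay buffer as low control, maximal DAMGO as high control.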
TRPC4 spec 2: second check of whether TRPC6 inhibitors also affect mouse TRPC4 | shares compounds with TRPC6 inh | HEK293 TRPC4/MOR, membrane potential dye fluorescence; channel activated by saturating DAMGO dose | inhibition, % at 10 µM | hit rate 42% among 920;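 active means compounds whose fluorescence signal differed from control wells by over 3 SD, either direction, in both duplicate plates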
TRPC4 spec: mouse TRPC4 off-target activity of TRPC6 inhibitors | shares compounds with TRPC6 inh | HEK293 TRPC4/mu-opioid, membrane potential fluorescence | activity change, negative = inhibition, % at 10 µM | hit rate 61% among 920;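 active means rise or fall in signal beyond 3 SD of buffer-only wells in both replicate plates, either sign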;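 further: integrated kinetic ratio of fluorescence range over baseline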
HEK293 MPD ctr 2-1: second counter-screen for TRPC6 inhibitors: parental HEK293 cells; shares compounds with TRPC6 inh; parental HEK293 membrane potential dye fluorescence; maximal acetylcholine challenge after compound addition; signal change vs control, % at 10 µM; hit rate 31% among 920;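 active means membrane potential signal moving either way by over 3 SD of the maximum-effect control, in both duplicate plates, meaning non-specific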
HEK293 MPD ctr-1: counter-screen for TRPC6 inhibitors: effect in parental HEK293 cells. AID 2780. parental HEK293 membrane potential dye fluorescence. shares compounds with TRPC6 inh. hit rate 60% among 920. membrane potential signal change, % at 10 µM;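 active means membrane potential signal shifting up or down by more than 3 SD of buffer-only wells, on both duplicate plates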
HEK293 MPD ctr-2: parental HEK293 nonspecific activity of TRPC6 modulators; hit rate 51% among 2,400; membrane potential dye fluorescence; shares compounds with TRPC6 inh; AID 488924; membrane potential signal change, % at 10 µM;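 active means membrane potential signal moves up or down beyond 5 SD from buffer-only wells, on both duplicate plates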
HEK293 MPD ctr 2-2: second check of TRPC6 modulator effects in parental HEK293 cells; shares compounds with TRPC6 inh; membrane potential dye fluorescence; after compound, maximal acetylcholine stimulation; inhibition, % at 10 µM; hit rate 14% among 2,400;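 active means membrane potential signal drops by more than 5 SD from the mean control signal, in both duplicate plates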
TRPC4/MOR mod: selectivity of TRPC6 modulators against mouse TRPC4. hit rate 69% among 2,400. shares compounds with TRPC6 inh. HEK293 TRPC4/mu-opioid, membrane potential fluorescence. AID 488927. percent change from control (negative = decrease, positive = increase), % at 10 µM;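 active means membrane potential signal moved up or down beyond 5 SD of buffer control wells, in both duplicate plates, actives on both sides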
TRPC4 ctr inh 2: second selectivity test of TRPC6 modulators against mouse TRPC4; shares compounds with TRPC6 inh; HEK293 TRPC4/mu-opioid, membrane potential dye fluorescence; stimulated with maximal-effect DAMGO; hit rate 55% among 2,400; inhibition, % at 10 µM;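 active means drop in membrane potential signal beyond 5 SD of the control wells in both duplicate plates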;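 further: TRPC4 counter screen for TRPC6 hits run under conditions tuned for TRPC6 not TRPC4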
TRPC6 block conf: mouse TRPC6 inhibitor confirmation | HEK293-TRPC6, membrane potential dye, ACh-evoked depolarization | shares compounds with TRPC6 inh | hit rate 43% among 3,300 | inhibition, % at 10 µM | AID 488960;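 active means fluorescence ratio falls more than 5 SD below the full-stimulation control mean, in both duplicate runs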;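 further: integrated fluorescence ratio of peak minus minimum over baseline after agonist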
TRPC6 act confirm: confirmation of mouse TRPC6 activators | shares compounds with TRPC6 inh | HEK293-TRPC6 membrane potential dye fluorescence, FDSS | activation, % at 10 µM | hit rate 11% among 2,800;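 active means ratio signal rise beyond 5 SD above unstimulated control wells' mean, seen in both duplicate runs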
Of the large screens only hits and unclear results are named; the others gave an inactive call (follow-up assays come after a bar, where shown). The list is not random: actives were taken first. Their share in the collection is about 2.3%.

Cc1cc(NCCCCO)n2c(nc3ccccc32)c1C#N	none
OCCNc1nc(Nc2ccc(Br)cc2)nc2ccccc12	TRPC6 inh -7.04 | TRPC4 spec 2 46.0% | TRPC4 spec -20.5% | HEK293 MPD ctr 2-1 inactive | HEK293 MPD ctr-1 -181.0% | TRPC6 block conf inactive | TRPC6 act confirm inactive
CCN(CC)C1CCN(C(=O)CCn2nnnc2CN2CCOCC2)C1 (stereo not given)	none
O=C1c2ccccc2C(=O)c2c(Nc3ccc(CCO)cc3)ccc(O)c21	TRPC6 inh -5.2 | HEK293 MPD ctr-2 inactive | HEK293 MPD ctr 2-2 inactive | TRPC4/MOR mod -9.0% | TRPC4 ctr inh 2 42% | TRPC6 block conf inactive | TRPC6 act confirm inactive
CC1CCCCN1CC(=O)Nc1ccc(N2CCCCCC2)cc1 (stereo not given)	TRPC6 inh -5.4 | HEK293 MPD ctr-2 inactive | HEK293 MPD ctr 2-2 inactive | TRPC4/MOR mod -12% | TRPC4 ctr inh 2 32% | TRPC6 block conf 40% | TRPC6 act confirm inactive
O=C(CN(CC1CCCO1)C(=O)CNS(=O)(=O)c1ccc(Cl)cc1)NC1CCCC1 (stereo not given)	none
c1csc(C2Nc3ccccc3-c3nc4ccccc4n32)c1 (stereo not given)	TRPC6 inh -6.6 | TRPC4 spec 2 inactive | TRPC4 spec 9.1% | HEK293 MPD ctr 2-1 inactive | HEK293 MPD ctr-1 2.3% | TRPC6 block conf inactive | TRPC6 act confirm inactive
COc1ccc(NC(=S)NNc2ccc([N+](=O)[O-])cc2S(=O)(=O)Nc2ccc(C)cc2C)cc1	TRPC6 inh -6.8 | TRPC4 spec 2 inactive | TRPC4 spec inactive | HEK293 MPD ctr 2-1 inactive | HEK293 MPD ctr-1 inactive | TRPC6 block conf inactive | TRPC6 act confirm inactive
OCC1CCCCN1CCNCc1cn[nH]c1-c1cccc2ccccc12 (stereo not given)	none
Clc1cccc(-c2nc(NCCCN3CCOCC3)c3ccccc3n2)c1	none
O=C(CN1CCN(c2ccccn2)CC1)N1c2ccccc2Sc2ccc(C(F)(F)F)cc21	none
COC(=O)C1CCN(Cc2ccc(C)cc2)CC1	none
Cc1cc(NC(=O)CSc2nc(-c3ccccc3)c(C#N)c(=O)[nH]2)no1	none
COCCCNC(=S)N1CCCN(c2nc3cc(C)c(C)cc3cc2C#N)CC1	TRPC6 inh -5.2 | HEK293 MPD ctr-2 inactive | HEK293 MPD ctr 2-2 inactive | TRPC4/MOR mod inactive | TRPC4 ctr inh 2 inactive | TRPC6 block conf 60%
CCN(C(=O)CN1C(=O)/C(=C/c2ccccc2)SC1=S)C1CCS(=O)(=O)C1 (stereo not given)	none
Cc1cccc(CN2CCCC(C(=O)N3CCCCC3)C2)c1 (stereo not given)	none
Cc1nnc(NC(=O)CSc2nnc(CCc3nc4ccccc4[nH]3)n2C)s1	TRPC6 act 14 | HEK293 MPD ctr-2 261% | HEK293 MPD ctr 2-2 inactive | TRPC4/MOR mod 40% | TRPC4 ctr inh 2 inactive | TRPC6 block conf inactive | TRPC6 act confirm 108%
CC(C)(C)OC(=O)NC(Cc1ccccc1)C(=O)O (stereo not given)	none
CC(CCc1ccccc1)NCc1cccc2ccccc12 (stereo not given)	TRPC6 inh -7.36 | TRPC4 spec 2 inactive | TRPC4 spec 32.0% | HEK293 MPD ctr 2-1 inactive | HEK293 MPD ctr-1 14.7% | TRPC6 block conf 67.0%
Clc1ccc(SCCCCN2CCNCC2)cc1	TRPC4 PAM 14, TRPC6 inh -7.55 | TRPC4 spec 2 67.0% | TRPC4 spec inactive | HEK293 MPD ctr 2-1 inactive | HEK293 MPD ctr-1 2.5% | TRPC6 block conf inactive | TRPC6 act confirm inactive
COC(=O)c1ccc(N2CCN(C)CC2)c(NC(=O)c2ccc(Br)o2)c1	TRPC6 inh -6.7, TRPC4 act 142 | HEK293 MPD ctr-2 -268% | HEK293 MPD ctr 2-2 82% | TRPC4/MOR mod -38% | TRPC4 ctr inh 2 94% | TRPC6 block conf 74% | TRPC6 act confirm inactive
OCCNCc1ccc(OCc2ccc(Cl)cc2Cl)cc1	TRPC6 inh -6.7 | TRPC4 spec 2 68% | TRPC4 spec 8.3% | HEK293 MPD ctr 2-1 283% | HEK293 MPD ctr-1 11% | TRPC6 block conf inactive
CCc1c(C)c(C#N)c2nc3ccccc3n2c1NCCN(C)C	TRPC6 inh -9.5 | HEK293 MPD ctr-2 -85% | HEK293 MPD ctr 2-2 112% | TRPC4/MOR mod -18% | TRPC4 ctr inh 2 76% | TRPC6 block conf 78% | TRPC6 act confirm inactive
COCCCn1c(=N)c(C(=O)NCC2CCCO2)cc2c(=O)n3cccc(C)c3nc21 (stereo not given)	TRPC6 inh -6.4 | HEK293 MPD ctr-2 146% | HEK293 MPD ctr 2-2 80% | TRPC4/MOR mod 20% | TRPC4 ctr inh 2 28% | TRPC6 block conf 40% | TRPC6 act confirm inactive
C[n+]1ccccc1/C=C/c1ccc([N+](=O)[O-])cc1	TRPC6 inh -7.27 | HEK293 MPD ctr-2 -249.5% | HEK293 MPD ctr 2-2 110.0% | TRPC4/MOR mod -40.5% | TRPC4 ctr inh 2 52.0% | TRPC6 block conf 64.5% | TRPC6 act confirm inactive
CCc1ccc2[nH]c(=O)c(-c3ccccc3)c(O)c2c1	none
N#Cc1ccccc1COc1cccc2c1CCCC2O (stereo not given)	none

Compound activity: PubChem, Johns Hopkins Ion Channel Center
